Assay results collected from several papers.
Compare with care: the assays were run in different laboratories.
Cell line: HeLa
Observed: cell growth or viability

SMILES	test	setting	IC50
O=C(/C=C/c1cccc2c1B(O)OC2)Nc1ccccc1	ATP luminescence	72 h	> 31.6 µM
COc1ccc(C(=O)c2cc3c(-c4ccccc4)c(OC)ccc3o2)cc1			1.3 µM
CC1(C)CC[C@]2(C(=O)O)CC[C@]3(C)C(=CC[C@@H]4[C@@]5(C)CC[C@H](O)C(C)(C)[C@@H]5CC[C@]43C)[C@@H]2C1	MTT	48 h	34.8 µM
COc1cccc(-c2cccc(NC(=O)CCc3cccc4c3B(O)OC4)c2)c1	ATP luminescence	72 h	1.05 µM
CCN1CCN(C(=O)N[C@@H](C(=O)N[C@@H]2C(=O)N3[C@@H]2SC(C)(C)[C@@H]3C(=O)O)c2ccccc2)C(=O)C1=O	ATP luminescence	48 h	68.2 µg/mL
COc1cc(C)c(-c2c(C)cc(OC)c3c(=O)cc(-c4ccccc4Br)oc23)c2oc(-c3ccccc3Br)cc(=O)c12	MTT	48 h	18.5 µM
NCCOc1cc(C(=O)Nc2cc(OCCN)c3ccccc3n2)nc(C(=O)Nc2cc(OCCN)c3ccccc3n2)c1	ATP luminescence	72 h	2.5 µM
C=CCC[C@@H]1NC(=O)[C@H]2CCCN2C(=O)[C@H](Cc2ccccc2)NC(=O)C(C)(C)NC1=O	XTT		> 100 µM
NCCCOc1cc(NC(=O)c2cccc(C(=O)Nc3cc(OCCCN)c4ccccc4n3)n2)nc2ccccc12	ATP luminescence	72 h	1.4 µM
COc1cc(OC)c2c(=O)cc(-c3ccc(Br)cc3)oc2c1	MTT	48 h	85.8 µM
Cc1c(O)c(=O)ccn1CCO	MTT	72 h	≥ 100 µM
COc1cc(C)c(-c2c(C)cc(OC)c3c(=O)cc(-c4ccc(C(F)(F)F)cc4)oc23)c2oc(-c3ccc(C(F)(F)F)cc3)cc(=O)c12	MTT	48 h	> 100 µM
COc1cc(C(=O)Nc2cc(OC)c3ccccc3n2)nc(C(=O)Nc2cc(OC)c3ccccc3n2)c1	ATP luminescence	72 h	> 40 µM
COc1cccc(C(=O)O[C@@H]2CN3Cc4c(cc5c(c4OC)OCO5)[C@@]24C=C[C@H](OC)C[C@@H]34)c1	WST-1	48 h	> 10 µM
CC1(C)S[C@@H]2[C@H](NC(=O)[C@H](N)c3ccccc3)C(=O)N2[C@H]1C(=O)O	ATP luminescence	48 h	72.7 µg/mL
O=C(O)CN1c2ccccc2Sc2ccccc21	MTS		13.2 µM
CC1(C)SC2C(NC(=O)C(NC(=O)C3=C(O)C(Cc4ccsc4)NC3=O)c3ccccc3)C(=O)N2C1C(=O)O (centres unmarked)	ATP luminescence	48 h	58.9 µg/mL
Nc1ccc(C#CC#Cc2ccc(N)cc2)cc1	MTT	24 h	91.2 µg/mL
Oc1c(I)cc(Cl)c2cccnc12	MTT	48 h	70.2 µM
CCOC(=O)C#CC#CC(=O)OCC	MTT	24 h	13.2 µg/mL
COc1cc(C)cc2oc(-c3ccc(C(F)(F)F)cc3)cc(=O)c12	MTT	48 h	> 100 µM
Oc1c(Br)cc(Br)c2cccnc12	MTT	48 h	83.2 µM
COc1cc(OC)cc(C(=O)c2cc3c(-c4ccccc4)c(O)ccc3o2)c1			15 µM
